Test results reported in ChEMBL document CHEMBL1138579, “Synthesis of alkenyldiarylmethanes (ADAMs) containing benzo[d]isoxazole and oxazolidin-2-one rings, a new series of potent non-nucleoside HIV-1 reverse transcriptase inhibitors” (Eur J Med Chem, 2009).

Key:
[1] = molecular target: Human immunodeficiency virus type 1 reverse transcriptase (Human immunodeficiency virus 1, UniProt Q72547); assay: Inhibition of HIV1 recombinant reverse transcriptase assessed as incorporation of [32P]GTP into poly(rC).oligo(dG) (rCdG) homopolymer template primer
Procedure, shortened: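 Purified recombinant HIV-1 RT, p66/51 heterodimer. Activity followed by [32P]GTP incorporation into poly(rC)·oligo(dG) homopolymer template-primer. IC50 taken as the mean of at least two separate experiments.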

[2] = Cytotoxicity against human MT4 cells by MTT assay; format: cell-based

Row | Compound | IC50 [1] [µM] | CC50 [2] [µM]
1 | COC(=O)c1cc(/C(=C\CCN2CCOC2=O)c2cc(C)c3onc(OC)c3c2)cc(C)c1OC | 0.63 | 
2 | COc1noc2c(C)cc(/C(=C\CCN3CCOC3=O)c3cc(C)c4oc(=O)n(C)c4c3)cc12 | 3.6 | 
3 | COc1noc2c(C)cc(C(=CCCN3CCOC3=O)c3cc(C)c4onc(OC)c4c3)cc12 | 0.93 | 
4 | Cc1ccnc2c1NC(=O)c1cccnc1N2C1CC1 [NEVIRAPINE] |  | > 200
5 | COC(=O)c1cc(/C(=C/CCN2CCOC2=O)c2cc(C)c3onc(OC)c3c2)cc(Cl)c1OC | 5.88 | 
6 | COc1noc2c(C)cc(/C(=C\CCN3CCOC3=O)c3cccc(C#N)c3)cc12 | 39.2 | 
7 | COC(=O)c1cc(/C(=C/CCN2CCOC2=O)c2cc(C)c3onc(OC)c3c2)cc(C)c1OC | 18.2 | 
8 | COC(=O)CCC/C=C(/c1cc(C)c2onc(OC)c2c1)c1cc(C)c2oc(=O)n(C)c2c1 | 0.25 | 
